# From article PMC3166448 (Urology, 2011)
# Entries after “also recorded” stand apart in the source; their conditions may differ. Counter-ions that a name gives are not always drawn.
# Tests used:
# [1] = Plasma pharmacokinetics after first IPI-504 dose; assay type: in vivo, human; conditions: for Time of peak plasma concentration: relative to the 30-minute infusion
# [2] = system: castration-resistant prostate cancer (CRPC); conditions: cited from earlier work
# [3] = cited from earlier work
# [4] = system: androgen-dependent and androgen-independent prostate cancer xenografts; conditions: 3 (Solit et al); cited from earlier work
# [5] = system: cytochrome P450 3A4 (CYP3A4); conditions: in vitro; cited from earlier work
# [6] = system: patients with castration-resistant prostate cancer (CRPC); assay: Phase 2 trial: treatment-emergent adverse events; assay type: in vivo, human
# [7] = 17-AAG: ref 5; IPI-504: ref 6; cited from earlier work
# [8] = twice-weekly; cited from earlier work
# [9] = system: castration-resistant prostate cancer (CRPC); assay: Phase 2 trial: PSA response / antitumor outcome; assay type: in vivo, human
# Summary of the method: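 Adults (>18 years) with progressive CRPC (two serial PSA rises or progressive radiographic metastases, serum testosterone < 50 […]). Group A was chemotherapy-naïve; Group B had radiographic metastases, progression on or intolerance to docetaxel, and ≤3 prior chemotherapy regimens. Test compound 400 mg/m2 given as a 30-min IV infusion on days 1, 4, 8 and 11 of 21-day cycles; later continuation allowed at 300 mg/m2.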
# [10] = plasma after first IPI-504 dose 400 mg/m^2 iv
# [11] = Grade ≥ 3, N=19, IPI-504 400 mg/m^2 iv
# [12] = TEAE in > 25% of study population, N=19
# [13] = any grade, N=19, IPI-504 400 mg/m^2 iv
# [14] = of the 19 patients enrolled and treated
compound,measurement,setting,value
"C=CCNC1=C2C[C@@H](C)C[C@H](OC)[C@H](O)[C@@H](C)/C=C(\C)[C@H](OC(N)=O)[C@@H](OC)/C=C\C=C(/C)C(=O)NC(=CC1=O)C2=O [17-AAG, 17-allylamine-17-demethoxygeldanamycin, reference compound]",Mean AUC0-∞,[1]; [10],"9,847 ng*hr/mL"
same,mean T1/2,[1]; [10],1.4 h
same,Time of peak plasma concentration,[1],at the end of the infusion
same,Antitumor activity in clinical trials in patients with CRPC,[2],negligible antitumor activity
same,Hepatotoxicity in phase I trials,[3],dose limiting toxicity
same,Growth of prostate cancer xenografts,[4],dose-dependent growth inhibition
CO[C@H]1/C=C/C=C(\C)C(=O)NC2=CC(=O)C(N)=C(C[C@@H](C)C[C@H](OC)[C@H](O)[C@@H](C)/C=C(\C)[C@@H]1OC(N)=O)C2=O [17-AG],mean T1/2,[1]; [10],5.2 h
same,Time of peak plasma concentration,[1],ranging from the end of the infusion to 1.5 hours post-infusion
same,Share of the total measured exposure,"[1]; sum of IPI-504, 17-AAG and 17-AG without adjustment for molecular weight",approximately 68%
"C=CCNc1c(O)cc2c(O)c1C[C@@H](C)C[C@H](OC)[C@H](O)[C@@H](C)/C=C(\C)[C@H](OC(N)=O)[C@@H](OC)/C=C\C=C(/C)C(=O)N2 [IPI-504, retaspimycin hydrochloride]",Involvement of CYP3A4 in metabolism,[5],involved in the metabolism
same,Grade 3 AST elevation in the patient who died of hepatic failure,"[6]; 1 day before hepatic failure, at study drug administration",339 U/L
same,AST elevation (Grade 4) in the second patient,"[6]; Cycle 1, Dose 2, from 32 U/L at baseline",863 U/L
same,ALT elevation (Grade 3) in the second patient,"[6]; Cycle 1, Dose 2, from a normal baseline level",659 U/L
same,AST elevation (Grade 3) in one patient,"[6]; Cycle 2, Dose 3, prompted study drug discontinuation, returned to normal 4 days later",397 U/L
same,"ALT Increased, patients with TEAE (Grade ≥ 3)",[6]; [11],1 (5) n (%)
same,"AST Increased, patients with TEAE (Grade ≥ 3)",[6]; [11],2 (11) n (%)
same,"Anemia, patients with TEAE (Grade ≥ 3)",[6]; [11],1 (5) n (%)
same,"Anorexia, patients with TEAE (Grade ≥ 3)",[6]; [11],1 (5) n (%)
same,"Anxiety, patients with TEAE (Grade ≥ 3)",[6]; [11],0 n (%)
same,"Arthralgia, patients with TEAE (Grade ≥ 3)",[6]; [11],0 n (%)
same,"Back Pain, patients with TEAE (Grade ≥ 3)",[6]; [11],1 (5) n (%)
same,"Constipation, patients with TEAE (Grade ≥ 3)",[6]; [11],0 n (%)
same,"Dehydration, patients with TEAE (Grade ≥ 3)",[6]; [11],3 (16) n (%)
same,"Diarrhea, patients with TEAE (Grade ≥ 3)",[6]; [11],1 (5) n (%)
same,"Fatigue, patients with TEAE (Grade ≥ 3)",[6]; [11],1 (5) n (%)
same,"Headache, patients with TEAE (Grade ≥ 3)",[6]; [11],0 n (%)
same,"Hypokalemia, patients with TEAE (Grade ≥ 3)",[6]; [11],0 n (%)
same,"Hyponatremia, patients with TEAE (Grade ≥ 3)",[6]; [11],2 (11) n (%)
same,"Infusion Site Pain, patients with TEAE (Grade ≥ 3)",[6]; [11],0 n (%)
same,"Musculoskeletal Pain, patients with TEAE (Grade ≥ 3)",[6]; [11],0 n (%)
same,"Myalgia, patients with TEAE (Grade ≥ 3)",[6]; [11],0 n (%)
same,"Nausea, patients with TEAE (Grade ≥ 3)",[6]; [11],1 (5) n (%)
same,"Pain in Extremity, patients with TEAE (Grade ≥ 3)",[6]; [11],0 n (%)
same,"Pneumonia, patients with TEAE (Grade ≥ 3)",[6]; [11],2 (11) n (%)
same,"Pyrexia, patients with TEAE (Grade ≥ 3)",[6]; [11],0 n (%)
same,"Vomiting, patients with TEAE (Grade ≥ 3)",[6]; [11],1 (5) n (%)
same,"Anorexia, share of study population",[6]; [12],26%
same,"Arthralgia, share of study population",[6]; [12],26%
same,"ALT Increased, patients with any TEAE",[6]; [13],2 (11) n (%)
same,"AST Increased, patients with any TEAE",[6]; [13],2 (11) n (%)
same,"Anemia, patients with any TEAE",[6]; [13],4 (21) n (%)
same,"Anorexia, patients with any TEAE",[6]; [13],5 (26) n (%)
same,"Anxiety, patients with any TEAE",[6]; [13],2 (11) n (%)
same,"Arthralgia, patients with any TEAE",[6]; [13],5 (26) n (%)
same,"Back Pain, patients with any TEAE",[6]; [13],2 (11) n (%)
same,"Constipation, patients with any TEAE",[6]; [13],4 (21) n (%)
same,"Dehydration, patients with any TEAE",[6]; [13],4 (21) n (%)
same,"Diarrhea, patients with any TEAE",[6]; [13],8 (42) n (%)
same,"Fatigue, patients with any TEAE",[6]; [13],6 (32) n (%)
same,"Headache, patients with any TEAE",[6]; [13],2 (11) n (%)
same,"Hypokalemia, patients with any TEAE",[6]; [13],2 (11) n (%)
same,"Hyponatremia, patients with any TEAE",[6]; [13],2 (11) n (%)
same,"Infusion Site Pain, patients with any TEAE",[6]; [13],4 (21) n (%)
same,"Musculoskeletal Pain, patients with any TEAE",[6]; [13],3 (16) n (%)
same,"Myalgia, patients with any TEAE",[6]; [13],3 (16) n (%)
same,"Pain in Extremity, patients with any TEAE",[6]; [13],4 (21) n (%)
same,"Pneumonia, patients with any TEAE",[6]; [13],2 (11) n (%)
same,"Pyrexia, patients with any TEAE",[6]; [13],3 (16) n (%)
same,"Vomiting, patients with any TEAE",[6]; [13],4 (21) n (%)
same,"Nausea, patients with any TEAE","[6]; any grade, N=19, IPI-504 400 mg/m^2 iv days 1, 4, 8, 11 of 21-day cycle",9 (47) n (%)
same,"Patients reported with treatment-emergent AEs (TEAEs), number",[6]; [14],18 patients
same,"Patients whose TEAEs resulted in death, percent",[6]; [14],11%
same,"Patients with CTCAE Grade 3 or higher TEAEs, number",[6]; [14],11 patients
same,"Patients with CTCAE Grade 3 or higher TEAEs, percent",[6]; [14],58%
same,AUC,"[1]; human, in vivo, 400 mg/m^2",26400 ng·h/mL
same,AUC(0-inf),"[1]; human, in vivo, iv, 400 mg/m2",11700 ng·h/mL
same,Time of peak plasma concentration,[1],at the end of the infusion
same,Solubility,[7],water-soluble
same,Maximum tolerated dose as a single agent,[8],≥ 400 mg/m^2
same,Patients achieving ≥ 50% post-treatment decline in PSA (PSA response),"[9]; Groups A and B, N=19",No PSA responses; also recorded: No patients
same,PSA decline from baseline in one patient,[9]; one Group A (chemotherapy-naïve) patient,48%
same,Time on treatment of the patient with PSA decline,[9]; one Group A patient,9 cycles
same,Time on study until discontinuation due to disease progression,"[9]; one Group A patient, after the interim analysis",approximately 2 years
same,Overall antitumor activity,"[9]; single agent, 400 mg/m^2",minimal effect on PSA or tumor burden; also recorded: negligible antitumor activity
